Experimental data reported in article PMC7306618 (CPT: Pharmacometrics & Systems Pharmacology, 2020).
Where “and” joins values, the source holds several entries; their conditions need not be identical. Identical values can stand only once.

Key:
human BCRP [1] = biological target: T1, human BCRP (Homo sapiens, UniProt Q9UNQ0); details: read-out: IC50 BCRP‐mediated efflux; cited from earlier work
T1 sequence (Q9UNQ0 1-655): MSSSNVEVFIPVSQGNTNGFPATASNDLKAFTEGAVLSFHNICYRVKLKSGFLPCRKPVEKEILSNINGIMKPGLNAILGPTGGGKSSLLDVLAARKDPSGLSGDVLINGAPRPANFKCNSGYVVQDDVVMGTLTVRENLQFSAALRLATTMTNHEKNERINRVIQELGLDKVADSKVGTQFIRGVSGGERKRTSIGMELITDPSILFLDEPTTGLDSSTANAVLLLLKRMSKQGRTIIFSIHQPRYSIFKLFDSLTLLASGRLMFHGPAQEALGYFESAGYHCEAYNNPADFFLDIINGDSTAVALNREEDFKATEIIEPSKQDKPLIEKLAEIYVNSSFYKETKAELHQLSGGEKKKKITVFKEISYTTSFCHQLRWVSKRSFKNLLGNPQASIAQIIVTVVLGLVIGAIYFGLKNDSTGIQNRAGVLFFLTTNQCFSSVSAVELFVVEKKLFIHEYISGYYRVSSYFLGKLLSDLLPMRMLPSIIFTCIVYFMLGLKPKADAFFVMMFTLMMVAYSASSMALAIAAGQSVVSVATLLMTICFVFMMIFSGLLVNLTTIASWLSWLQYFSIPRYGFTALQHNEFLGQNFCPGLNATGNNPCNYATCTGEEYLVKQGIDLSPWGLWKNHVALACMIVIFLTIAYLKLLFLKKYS

CYP3A [2] = details: time‐dependent inhibition, cited from earlier work
[3] = Physicochemical properties of fenebrutinib
[4] = Phase I PK of fenebrutinib; type: in vivo, human
How it was run: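 Oral dosing in phase I studies as solution, capsule (single and multiple-day) and 200 mg tablet. Plasma concentration–time data were used to estimate total clearance and apparent steady-state volume of distribution (Vss/F).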

[5] = type: in vivo, dogs; details: dog, oral tablets, co‐administration with H‐β‐CD
human BCRP [6] = biological target: T1, human BCRP; test: Inhibition of BCRP-mediated efflux in MDCKII cells; type: cell-based
How it was run: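 Unbound inhibition constants (OATP1B1/1B3 uptake; BCRP efflux) derived as in vitro IC50/2, then corrected by plasma unbound fraction. This was done because the unbound fraction in the transporter incubation was not measured. Values served as gut and liver transporter inputs to the PBPK model.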

CYP3A [7] = test: Clinical DDI study Part 4: effect of itraconazole on fenebrutinib PK; type: in vivo, human; details: 200 mg itraconazole solution once daily × 8 days; fenebrutinib 100 mg
OATP1B = details: rosuvastatin + fenebrutinib vs rosuvastatin alone; cited from earlier work
[8] = test system: Madin‐Darby Canine Kidney (MDCK) cell monolayer; test: MDCK cell monolayer apparent permeability; type: in vitro ADME; details: molar ratio H‐β‐CD to fenebrutinib 46:1
How it was run: (§1)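 Apparent permeability of test compound measured across MDCK monolayers alone and at various H‐β‐CD concentrations. These included a 46:1 H‐β‐CD:compound molar ratio, matching ~8 g H‐β‐CD per oral-solution dose with a 100 mg tablet. Change expressed relative to no H‐β‐CD. MDCK Papp was also scaled (scalar 3.9) to human jejunal Peff.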

[9] = MDCK cell monolayer apparent permeability; type: in vitro ADME, Canine; details: dog, MDCK
How it was run: as §1

[10] = Free fraction in plasma and blood/plasma partition ratio; type: in vitro ADME
Human mass balance study = type: in vivo
[11] = Fenebrutinib PBPK model parameters; parameters: species or system human
[12] = Fenebrutinib–H‐β‐CD complexation in vitro; type: physicochemical; details: estimated from in vitro experiment
OATP1B1/3 and BCRP = details: fenebrutinib 200 mg twice daily for 10 days; cited from earlier work

C[C@H]1CN(C2COC2)CCN1c1ccc(Nc2cc(-c3ccnc(N4CCn5c(cc6c5CC(C)(C)C6)C4=O)c3CO)cn(C)c2=O)nc1 [fenebrutinib]
IC50 (human BCRP [1]): 9.4 µM | Ki (CYP3A [2]; read-out: CYP3A TDI K I (apparent)): 7.9 µM | CYP3A TDI K inact (CYP3A [2]): 0.684 h⁻¹ | CYP3A k inact (CYP3A [2]): 0.0114 min⁻¹ | pK a1 ([3]; diprotic base): 5 | pK a2 ([3]; diprotic base): 3.7 | logP ([3]; octanol/water): 3.3 | pH solubility profile ([3]; pH 2.3): 35.9 | pH solubility profile ([3]; pH 2.6): 5.67 | pH solubility profile ([3]; pH 3.0): 1.44 | pH solubility profile ([3]; pH 3.8): 0.032 | pH solubility profile ([3]; pH 5.0): 0.001 | pH solubility profile ([3]; pH 6.1): 0.001 | CL/F ([4]; estimated from phase I PK data): ~ 80 L/hour | Vd/F ([4]; human, plasma, oral): ~13.4 L/kg | Apparent rate and extent of absorption in the presence of H‐β‐CD [5]: substantially decreased | Ki (human BCRP [6]): 0.926 µM | Observed change in Tmax with itraconazole (CYP3A [7]): delay | Observed decrease in Cmax with itraconazole (CYP3A [7]): ~ 11% and 11% | Observed increase in AUC0‐t with itraconazole (CYP3A [7]): 2.28 fold and ~ 2.3 fold | Effect of multiple doses on plasma concentration‐time profiles of CP‐I and CP‐III (OATP1B): comparable | Decrease in Papp relative to that without H‐β‐CD [8]: ~ 15 fold | Papp [9]: 15.1 ×10⁻⁶ cm/s | B/P [10]: 0.61 | Share of elimination through metabolic pathway (f m) (Human mass balance study): > 90% | Hepatic clearance as share of total CL ([11]; assigned in model): ~ 95% | clearance ([11]; human): 18.3 mL/min | Kcomplex with H‐β‐CD [12]: 27000 M⁻¹

CC(C)c1nc(N(C)S(C)(=O)=O)nc(-c2ccc(F)cc2)c1/C=C/[C@@H](O)C[C@@H](O)CC(=O)O [rosuvastatin]
Observed increase in AUC0–t with fenebrutinib (OATP1B1/3 and BCRP): ~2.6 fold | Observed increase in Cmax with fenebrutinib (OATP1B1/3 and BCRP): ~ 5 fold
